Measurements from ChEMBL document CHEMBL5576114, “Inhibition of DXR in the MEP pathway with lipophilic N-alkoxyaryl FR900098 analogs” (RSC Med Chem, 2024).
Values after ≈ are worked out from the molar mass of the structure shown.

Columns and labels:
[1] = test system: Plasmodium falciparum; experiment: Antiplasmodial activity against Plasmodium falciparum 3D7 assessed as reduction in parasite growth by measuring DNA content after 3 days by PicoGreen staining based FLUOstar omega microplate reader analysis; type: functional, organism-based; settings: 3D7, 72 h
Outline: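 Asynchronous cultures in 2% hematocrit, RPMI-1640 complete medium with 0.5% Albumax, under 5% O2/5% CO2/90% N2 at 37 °C. Diluted to 0.5% parasitemia, inhibitors 1.2 nM to 492.4 µM added at start. Growth read after 3 days as DNA content by PicoGreen fluorescence (485/528 nm). IC50 from 4-parameter nonlinear regression; technical duplicate, biological triplicate.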

[2] = target: T1, 1-deoxy-D-xylulose 5-phosphate reductoisomerase, apicoplastic (Plasmodium falciparum (isolate 3D7)) (UniProt Q8IKG4); experiment: Inhibition of Plasmodium falciparum DXR expressed in Escherichia coli BL21 CodonPlus (DE3)-RIL cells assessed as remaining activity using DOXP as substrate at 100 uM in presence of NADPH by UV-visible spectrophotometry relative to control
T1 sequence (whole entry): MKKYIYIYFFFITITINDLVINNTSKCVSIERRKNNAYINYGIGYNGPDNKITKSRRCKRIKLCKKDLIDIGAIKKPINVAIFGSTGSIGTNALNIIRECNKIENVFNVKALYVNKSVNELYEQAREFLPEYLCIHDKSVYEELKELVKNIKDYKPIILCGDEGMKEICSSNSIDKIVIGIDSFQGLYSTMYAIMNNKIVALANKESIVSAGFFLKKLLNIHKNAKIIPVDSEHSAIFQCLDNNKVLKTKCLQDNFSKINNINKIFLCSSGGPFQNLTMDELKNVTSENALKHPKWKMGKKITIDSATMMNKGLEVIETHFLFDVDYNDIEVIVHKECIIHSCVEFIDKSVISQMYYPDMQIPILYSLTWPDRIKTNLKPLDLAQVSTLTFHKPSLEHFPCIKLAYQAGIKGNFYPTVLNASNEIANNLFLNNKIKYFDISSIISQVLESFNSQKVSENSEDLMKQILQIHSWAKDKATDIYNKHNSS
Outline: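 Recombinant His-tagged PfDXR purified by TALON affinity. Assay at 37 °C in 100 mM Tris pH 7.8, 25 mM MgCl2, 0.86 µM enzyme, 150 µM NADPH; reaction started with 144 µM DOXP. NADPH oxidation followed at 340 nm. Single inhibitor concentration 100 µM, given as percent remaining activity; technical duplicates.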

[3] = target: T2, 1-deoxy-D-xylulose 5-phosphate reductoisomerase (Mycobacterium tuberculosis) (UniProt P9WNS1); experiment: Inhibition of Mycobacterium tuberculosis DXR expressed in Escherichia coli BL21 CodonPlus (DE3)-RIL cells assessed as remaining activity using DOXP as substrate at 100 uM in presence of NADPH by UV-visible spectrophotometry relative to control
T2 sequence (whole entry): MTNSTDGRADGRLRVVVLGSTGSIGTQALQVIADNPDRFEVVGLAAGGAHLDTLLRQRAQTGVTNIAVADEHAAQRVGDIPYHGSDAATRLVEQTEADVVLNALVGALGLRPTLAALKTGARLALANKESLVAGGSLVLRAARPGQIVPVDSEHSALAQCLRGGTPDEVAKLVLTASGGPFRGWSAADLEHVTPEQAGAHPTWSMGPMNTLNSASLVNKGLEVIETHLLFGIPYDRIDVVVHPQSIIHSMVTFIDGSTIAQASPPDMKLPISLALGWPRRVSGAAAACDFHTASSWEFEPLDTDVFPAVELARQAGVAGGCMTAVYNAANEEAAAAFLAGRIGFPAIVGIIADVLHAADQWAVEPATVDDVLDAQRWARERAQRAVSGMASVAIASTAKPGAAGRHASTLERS
Outline: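 Recombinant MtbDXR (pET101/D-TOPO in E. coli BL21 CodonPlus (DE3)-RIL, IMAC-purified) at 0.89 µM in 100 mM MES pH 6.5, 25 mM MgCl2, 150 µM NADPH, 47 µM DOXP, 37 °C. Inhibitor was tested at a single 100 µM. NADPH oxidation was followed at 340 nm, and percent remaining activity was reported. Technical duplicates.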

[4] = test system: Mycobacterium tuberculosis; experiment: Antibacterial activity against Mycobacterium tuberculosis H37Rv assessed as reduction in bacterial growth incubated for 2 weeks by macroscopic plate reader analysis; type: functional; settings: 336 h
Outline: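 H37Rv grown in 7H9 broth with 0.08% NaCl, 0.4% glucose, 0.05% casitone and 0.05% tyloxapol, then diluted 1:500. Compounds were made as 20 mg/mL DMSO stocks and run as eleven 2-fold serial dilutions. Plates were held 2 weeks at 37 °C and MIC99 was read macroscopically. Three independent measurements.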

[5] = target: T3, 1-deoxy-D-xylulose 5-phosphate reductoisomerase, apicoplastic (Plasmodium falciparum (isolate 3D7), UniProt Q8IKG4); experiment: Inhibition of Plasmodium falciparum DXR expressed in Escherichia coli BL21 CodonPlus (DE3)-RIL cells using DOXP as substrate in presence of NADPH by UV-visible spectrophotometry
T3 sequence (Q8IKG4 whole entry): T1 sequence (whole entry)

[6] = target: T1, 1-deoxy-D-xylulose 5-phosphate reductoisomerase, apicoplastic (Plasmodium falciparum (isolate 3D7)); experiment: Inhibition of Plasmodium falciparum DXR expressed in Escherichia coli BL21 CodonPlus (DE3)-RIL cells using DOXP as substrate at 100 uM in presence of NADPH by UV-visible spectrophotometry relative to control
Outline: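 PfDXR single-point test at 100 µM inhibitor. Conditions: 0.86 µM IMAC-purified enzyme, 100 mM Tris pH 7.8, 25 mM MgCl2, 150 µM NADPH, 37 °C. Reaction was started with 144 µM DOXP, and NADPH oxidation was monitored at 340 nm. Percent remaining activity was reported; technical duplicates.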

Work on `CC(=O)N(CCC(c1ccc(Cl)c(Cl)c1)P(=O)(O)O)OCc1ccc(-c2ccc(C(C)C)cc2)cc1` (stereo not given) yielded an IC50 [1] of 38.1 µM, an Activity [2] of 56.1% and an Activity [3] of 63.2%. It also gave an MIC [4] of 45 µM (≈ 24.8 µg/mL).

With `CC(=O)N(CCC(c1ccc(Cl)c(Cl)c1)P(=O)(O)O)OCc1ccc(-c2ccccc2)cc1` (stereo not given) the IC50 [1] was 86.4 µM, the Activity [2] was 27% and the Activity [3] was 93.9%. It also gave an MIC [4] of 23.1 µM (≈ 11.7 µg/mL).

`CC(=O)N(CCC(c1ccc(Cl)c(Cl)c1)P(=O)(OCOC(=O)C(C)(C)C)OCOC(=O)C(C)(C)C)OCc1ccccc1` (stereo not given) gave an IC50 [1] of 41.6 µM and an MIC [4] of 9.5 µM (≈ 6.28 µg/mL).

Compound `CC(=O)N(CCC(c1ccc(Cl)c(Cl)c1)P(=O)(O)O)OCCCCc1ccccc1` (stereo not given) has an IC50 [1] of 63.3 µM, an Activity [2] of 25.6% and an Activity [3] of 99.1%. It also gave an MIC [4] of 3.1 µM (≈ 1.47 µg/mL).

Compound `CC(=O)N(CCC(c1ccc(Cl)c(Cl)c1)P(=O)(O)O)OCc1ccc2ccccc2c1` (stereo not given) has an IC50 [1] of 60.9 µM, an Activity [2] of 46.6% and an Activity [3] of 82.1%. For the same compound, the MIC [4] was 24.2 µM (≈ 11.7 µg/mL).

Compound `CC(=O)N(CCC(c1ccc(Cl)c(Cl)c1)P(=O)(OCOC(=O)C(C)(C)C)OCOC(=O)C(C)(C)C)OCCCCc1ccccc1` (stereo not given) has an IC50 [1] of 13.9 µM and an MIC [4] of 17.8 µM (≈ 12.5 µg/mL).

`CC(=O)N(CCC(c1ccc(Cl)c(Cl)c1)P(=O)(OCOC(=O)C(C)(C)C)OCOC(=O)C(C)(C)C)OC(C)c1ccccc1` (stereo not given) showed an IC50 [1] of 5.22 µM and an MIC [4] of 3.9 µM (≈ 2.63 µg/mL).

`CC(=O)N(CCC(c1ccc(Cl)c(Cl)c1)P(=O)(OCOC(=O)C(C)(C)C)OCOC(=O)C(C)(C)C)OCc1ccc(C(C)C)cc1` (stereo not given) was tested, and the IC50 [1] was 13.9 µM and the MIC [4] was 17.8 µM (≈ 12.5 µg/mL).

In the case of `CC(=O)N(CCC(c1ccc(Cl)c(Cl)c1)P(=O)(OCOC(=O)C(C)(C)C)OCOC(=O)C(C)(C)C)OCc1ccc(-c2ccc(C(C)C)cc2)cc1` (stereo not given), the IC50 [1] is reported as 14.9 µM and the MIC [4] is reported as > 128 µM.

In the case of `CC(=O)N(CCC(c1ccc(Cl)c(Cl)c1)P(=O)(O)O)OCc1ccc(C(C)C)cc1` (stereo not given), the IC50 [1] is reported as 68.7 µM, the Activity [3] is reported as 80.9% and the IC50 [5] is reported as 26.5 µM. For the same compound, the MIC [4] was 12.3 µM (≈ 5.83 µg/mL) and the inhibition [6] was > 90%.

Compound `CC(=O)N(O)CCC(c1ccc(Cl)c(Cl)c1)P(=O)(OCOC(=O)C(C)(C)C)OCOC(=O)C(C)(C)C` (stereo not given) has an IC50 [1] of 13 µM and an MIC [4] of 8.1 µM (≈ 4.62 µg/mL).

`CC(=O)N(CCC(c1ccc(Cl)c(Cl)c1)P(=O)(OCOC(=O)C(C)(C)C)OCOC(=O)C(C)(C)C)OC(C)c1ccc(F)cc1` (stereo not given) showed an IC50 [1] of 21.2 µM and an MIC [4] of 6.6 µM (≈ 4.57 µg/mL).

`CC(=O)N(O)CCC(c1ccc(Cl)c(Cl)c1)P(=O)(O)O` (stereo not given) showed an IC50 [1] of 18.6 µM, an Activity [3] of 15.7% and an IC50 [5] of 13.6 µM. For the same compound, the MIC [4] was > 266 µM and the inhibition [6] was > 90%.
